Variants at the floor of the assay were thinned out.
B1: tRNA (parent)
chain: GUUCCGUUGGCGUAAUGGUAACGCGUCUCCCUCCUAAGGAGAAGACUGCGGGUUCGAGUCCCGUACGGAACG

Variants of: B1
Experiment: yeast fitness relative to wild type (ratio to wild type); higher = fitter; tRNA-Arg(CCU), competitive growth, 37 C, YPD
Procedure, shortened: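 A pool of Saccharomyces cerevisiae strains, each with a tRNA-Arg(CCU) gene variant at the native genomic locus, was competed in YPD at 37°C for 24 hours across six parallel replicates. The variants had been chemically synthesised at a 3% per-site mutation rate over 69 sites, and gene amplicons before and after competition were read by 100-nucleotide paired-end sequencing. Darwinian fitness relative to wild type rested on changes in genotype frequencies. Genotypes required ≥ 100 starting reads, and estimates < 0.5 were set to 0.5.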
In the case of GUUCAGUUGGCGUAAUGGUAACGCGUCUCCCUCCUAAGGAGAAGACUGCGGGUCCGAGUCUUGUACGGUACG [C5A U54C C61U C62U A69U], the yeast fitness is reported as 0.546. With GUUCGGUUGGCGUGAUGGUAACGCGUCUCCCUCCUUAGGAGAAGACUGCGGGUUCGAGUCCCGUACAGAACG [C5G A14G A36U G67A] the yeast fitness was ≤ 0.5. For GUUCGGUUGGCGUUAUGGUAACGCGUCUCCCUCCUAAGGAGAAGACUGCGGGUUCGAGUCCCGUACAGGACG [C5G A14U G67A A69G], the yeast fitness was 0.503. With GUUCGGUUGGCGUAUUGGUAACGCGUCUCAAUCCUAAGGAGAAGACUGCGGGUUCGAGUCCCGUAGGGAACG [C5G A15U C30A C31A C66G] the yeast fitness was ≤ 0.5. With GUUCAGUUGGCGUAAUGGUAACGCGUCUCCCUCCCAAGGAGAAAACUCCGGGUUGGAGUCCCGUACGGACCG [C5A U35C G44A G48C C55G A70C] the yeast fitness was ≤ 0.5. With GUUCGGUUGGCGUUAUGGUAACGCGUCUCCCUCCUAUGGAGAAGCCUGCGGGUUCGAGUCCUGUACGGAACG [C5G A14U A37U A45C C62U] the yeast fitness was ≤ 0.5. With GUUCGGUUGGCGUAUUGGUAACGCGUCUCCCUCCUAAGGAGAAGACUGCGGGUUCAAGUCCCGUACGGAGCG [C5G A15U G56A A70G] the yeast fitness was ≤ 0.5. In the case of GUUCGGUUGGCGUCAUGGUAACGCGUCUCCCUCCUAGGGAGAAGACUGCGGGUUCGAGUCCGGUACGGUACG [C5G A14C A37G C62G A69U], the yeast fitness is reported as ≤ 0.5. For GUUCGGUUGGCGUAUUGGUAACGCGUCUCCCUCCUAAGGAGAAGACUGCGGGUUCGAGUCCCGUACGGAACG [C5G A15U], the yeast fitness was 0.747. Variant GUUCGGUUGGCGUACUGGUAACGCGUCUCCCUCCUAAGGAGAAGACUGCGGGUUCGAGUCCCGUACGGAACG [C5G A15C] has a yeast fitness of 0.626. With GUUCGGUUGGCGUAGUGGUAACGCGUCUCCCUCCUAAGGAGAAGACUGCGGGUUCGAGUCUCGUACGGAACG [C5G A15G C61U] the yeast fitness was 0.539. Variant GUUCGGUUGGCGUUAUGAUAUCGCGUCUCCCUCCUAAGGAGGAGACUGCGGGUUCGAGUCCCGUACGGAACG [C5G A14U G18A A21U A42G] has a yeast fitness of 0.646. With GUUCGGUUGGCGUCAUGGUAACGCGUCUCCCUCCUAGGGAGAAGACUGCGGGUUCGAGUCCCGUACGGAACG [C5G A14C A37G] the yeast fitness was ≤ 0.5. Variant GUUCGGUUGGCGUAGUGGUAACGCGUGACCCACCUAAGGAGAAGGUUGCGGGUUCCAGUCUCGUACGGAACG [C5G A15G C27G U28A U32A A45G C46U G56C C61U] has a yeast fitness of 0.736. For GUUCGGUUGGCGUUAUGGUAACGCAUCUCCCUCCUAAGGAGAAGACUGCGGGUUCAAGUCCCGUACAGAACG [C5G A14U G25A G56A G67A], the yeast fitness was ≤ 0.5. With GUUCAGUUGGCGUAAUGGUAACGCGUCUCCCUCCCAAGGAGAAAACUCCGGGUUGGAGUCCCGUAUGGAUCG [C5A U35C G44A G48C C55G C66U A70U] the yeast fitness was 0.558. For GUUCGGUUGGCGUUAUGGUCACGCGUCUCCCUCCUAAGGAGAAGGCUGCGGGUUCGAGUCCCGUACGGAACG [C5G A14U A20C A45G], the yeast fitness was ≤ 0.5. With GUUCGGUUGGCGUUAUGGUAACGCGUCUCCCUGCUAAGGAGAUGACUGCGGGUCCGAGUCCCGUACGGAACG [C5G A14U C33G A43U U54C] the yeast fitness was ≤ 0.5. For GUUCGGUUGGCGUUAUGGUAACGCAUCUCCCUACUAAGGAGAAGACUGCGGGUUCGAGUCUCGUACGGAACG [C5G A14U G25A C33A C61U], the yeast fitness was ≤ 0.5. GUUCGGUUGGCGUAUUGGUUACGCGUCUCCCUCCUAAGGCGAAGACUGCGGGUUCGAGUCCCGUACAGAACG [C5G A15U A20U A40C G67A] gave a yeast fitness of 0.538. In the case of GUUCGGUUGGCGUCAUGAUAGCGCGUCUCCCUCCUUAGGAGAAGUCUGCGGGUUCGAGUCCCGUACGGAACG [C5G A14C G18A A21G A36U A45U], the yeast fitness is reported as ≤ 0.5. For GUUCGGUUGGCGUACUGCUAACGCGUCUCCCUCCUAAGGAGAAGACUGUGGGUUCGAGUCCCGAACGGUACG [C5G A15C G18C C49U U64A A69U], the yeast fitness was ≤ 0.5. GUUCAGUUGGCGUAAUGGUAACGCGUCUCCCUCCCUAGGAGAAGACUGCGGGUUCGAGUCCCGUACGGAACG [C5A U35C A36U] gave a yeast fitness of 0.57. For GUUCAGUUGGCGUAAUGGUAACGCGUCUCCCUCCUAAGGAGAAGACUGCGGGUUCGAGCCCCGUACGGAACG [C5A U59C], the yeast fitness was 0.807. GUUCAGUUGGCGUAAUGGUAACGCGUCUCCCUCCUAAGGAGAAGACUGCGGGUUCGAGGCCCGUACGGAACG [C5A U59G] showed a yeast fitness of 0.746. For GUUCAGUUGGCGUAAUGGUAACGCGUCUCCCUCCCAAGGAGAAAACUCCGGGUUGGAGUCCCGUACGGAACG [C5A U35C G44A G48C C55G], the yeast fitness was ≤ 0.5. For GUUCAGUUGGCGUAAUGGUAACGCGUCUCCCUCCCAAGGAGAAAACUCCGGGUUAGAGUCCCGUACGGAACG [C5A U35C G44A G48C C55A], the yeast fitness was ≤ 0.5. With GUUCGGUUGGCGUCAUGGUAACGCGUCACCAUCCUAAGGAGAAGUCUGAGGGUUCGAGUCCCGUAUGGAACG [C5G A14C U28A C31A A45U C49A C66U] the yeast fitness was ≤ 0.5. With GUUCGGUUGGCGUCAUGAUAACGCGUCUCCCUCCUAAGGAGAGGCUUGCGGGUUCGAGUCCCGUACGGCACG [C5G A14C G18A A43G A45C C46U A69C] the yeast fitness was ≤ 0.5. In the case of GUUCGGUUGGCGUAGUGGUAGCGCCUCUCCCUUCUAAGGAGAAGACUGCGGGUUCGAGUCCCGUACGAAACG [C5G A15G A21G G25C C33U G68A], the yeast fitness is reported as ≤ 0.5. With GUUCAGUUGGCGUAAUGGUAACGCGUCUCCCGCCUAAGGAGAAGACUGCGGGUUUGAGUCCCGUACGGAACG [C5A U32G C55U] the yeast fitness was ≤ 0.5. For GUUCGGUUGGCGUCAUGGUAACCCGUCUCCCUUCUAAAGAGAAGACUGCGGGUUCGACUCCCGUACGGAGCG [C5G A14C G23C C33U G38A G58C A70G], the yeast fitness was ≤ 0.5. Work on GUUCAGUUGGCGUAAUGGUAACGCGUCUCCCUCCUAAGGAGAAGACCGCGGGUUCGAGUCCCGUACGGAGCG [C5A U47C A70G] yielded a yeast fitness of 0.705. For GUUCGGUUGGCGUUAUGGUAACGCGUCUCCCUCCUAAGGAGAAGACUGCGGGUUCGAGUCCCGUACGCAACG [C5G A14U G68C], the yeast fitness was ≤ 0.5. With GUUCGGUUGGCGUCAUGGUAACGCGUCUCCCUCCUAACAAGACGACUGCGGGUUCGAGUGCCGUCCGGAACG [C5G A14C G38C G39A A43C C60G A65C] the yeast fitness was ≤ 0.5. In the case of GUUCGGUUGGCGUAGUGGUAACGCGUCUCCCUCCUAAGGAGAAGACUGCGGGUAGGAGUCCCGUACGGAACG [C5G A15G U54A C55G], the yeast fitness is reported as ≤ 0.5. In the case of GUUCAGUUGGCGUAAUGGUAACGCGUCUCCCGCCUAAGGAGAAGACUGCGGGUUCGAGUCCCGUACGGAACG [C5A U32G], the yeast fitness is reported as 0.584.
